Results as given in ChEMBL document CHEMBL4673212, “Investigation of synergistic antimicrobial effects of the drug combinations of meropenem and 1,2-benzisoselenazol-3(2H)-one derivatives on carbapenem-resistant Enterobacteriaceae producing NDM-1” (Eur J Med Chem, 2018).

Experiments:
Type in all cases: functional
[1] = tested on: Enterobacter cloacae; assay: Synergistic antibacterial activity against carbapenem-resistant Enterobacter cloacae isolate 27 harboring CTX-M-3, CTX-M-14, TEM-1 and SHV-12 assessed as fractional inhibitory concentration index in presence of meropenem by CLSI protocol based assay
In short: (§1)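 FIC index from MICs of compound alone, meropenem alone, and the 1:1 (mass) compound–meropenem combination, read by eye after overnight incubation in a CLSI-based assay. FIC index = MICcombo/MICcpd + MICcombo/MICMem. FIC index ≤0.5 counted as synergy. At least triplicate assays. Clinical NDM-1 isolates for 17-39; E. coli TG1 carrying the IncX3 blaNDM-1 plasmid for 15.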

[2] = tested on: Enterobacter cloacae; assay: Growth inhibition of carbapenem-resistant Enterobacter cloacae isolate 07 harboring CTX-M-14, TEM-1 and SHV-12 by CLSI protocol based assay
[3] = tested on: Enterobacter cloacae; assay: Growth inhibition of carbapenem-resistant Enterobacter cloacae isolate 18 harboring IMP-4 and TEM-1 by CLSI protocol based assay
[4] = tested on: Escherichia coli; assay: Synergistic antibacterial activity against carbapenem-resistant Escherichia coli isolate 06 harboring CTX-M-14, CTX-M-3 and SHV-12 assessed as fractional inhibitory concentration index in presence of meropenem by CLSI protocol based assay; in short: as §1
[5] = tested on: Enterobacter cloacae; assay: Potentiation of meropenem-induced antibacterial activity against carbapenem-resistant Enterobacter cloacae isolate 09 harboring CTX-M-3, CTX-M-14, TEM-1 and SHV-12 assessed as meropenem MIC by CLSI protocol based assay (Rvb >= 128 ug/ml)
[6] = tested on: Enterobacter cloacae; assay: Synergistic antibacterial activity against carbapenem-resistant Enterobacter cloacae isolate 09 harboring CTX-M-3, CTX-M-14, TEM-1 and SHV-12 assessed as fractional inhibitory concentration index in presence of meropenem by CLSI protocol based assay; in short: as §1
[7] = tested on: Citrobacter freundii; assay: Growth inhibition of carbapenem-resistant Citrobacter freundii isolate 35 harboring CTX-M-3, KPC-2 and SHV-12 by CLSI protocol based assay
[8] = tested on: Enterobacter cloacae; assay: Growth inhibition of carbapenem-resistant Enterobacter cloacae isolate 28 harboring TEM-1 and SHV-12 by CLSI protocol based assay
[9] = tested on: Morganella morganii; assay: Potentiation of meropenem-induced antibacterial activity against carbapenem-resistant Morganella morganii isolate 23 assessed as meropenem MIC by CLSI protocol based assay (reference value: 64 ug/ml)
[10] = tested on: Escherichia coli; assay: Synergistic antibacterial activity against carbapenem-resistant Escherichia coli isolate 33 harboring CTX-M-15 assessed as fractional inhibitory concentration index in presence of meropenem by CLSI protocol based assay; in short: as §1
[11] = tested on: Enterobacter cloacae; assay: Synergistic antibacterial activity against carbapenem-resistant Enterobacter cloacae isolate 10 harboring CTX-M-14, TEM-1 and SHV-12 assessed as fractional inhibitory concentration index in presence of meropenem by CLSI protocol based assay; in short: as §1
[12] = tested on: Citrobacter freundii; assay: Potentiation of meropenem-induced antibacterial activity against carbapenem-resistant Citrobacter freundii isolate 35 harboring CTX-M-3, KPC-2 and SHV-12 assessed as meropenem MIC by CLSI protocol based assay (Rvb >= 128 ug/ml)
[13] = tested on: Escherichia coli; assay: Synergistic antibacterial activity against Escherichia coli TG1 transformed with IncX3 plasmid expressing blaNDM-1 assessed as ratio of negative logarithm of fractional inhibitory concentration index to non-hydrogen atom in presence of meropenem incubated for overnight by CLSI protocol based assay; conditions: time 12 hrs
In short: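 In E. coli TG1 carrying the IncX3 blaNDM-1 plasmid, the FIC index was taken from overnight CLSI-based MICs of compound, meropenem and their 1:1 mass mixture, read by eye. Synergistic efficiency = −ln(FIC index) divided by the number of non-hydrogen atoms. At least triplicate assays.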

[14] = tested on: Enterobacter cloacae; assay: Potentiation of meropenem-induced antibacterial activity against carbapenem-resistant Enterobacter cloacae isolate 07 harboring CTX-M-14, TEM-1 and SHV-12 assessed as meropenem MIC by CLSI protocol based assay (reference value: 64 ug/ml)
[15] = tested on: Klebsiella oxytoca; assay: Potentiation of meropenem-induced antibacterial activity against carbapenem-resistant Klebsiella oxytoca isolate 03 harboring SHV-12 assessed as meropenem MIC by CLSI protocol based assay (Rvb >= 128 ug/ml)
[16] = tested on: Escherichia coli; assay: Synergistic antibacterial activity against carbapenem-resistant Escherichia coli isolate 34 harboring CTX-M-15, TEM-1 and SHV-12 assessed as fractional inhibitory concentration index in presence of meropenem by CLSI protocol based assay; in short: as §1
[17] = tested on: Morganella morganii; assay: Growth inhibition of carbapenem-resistant Morganella morganii isolate 23 by CLSI protocol based assay
[18] = tested on: Morganella morganii; assay: Synergistic antibacterial activity against carbapenem-resistant Morganella morganii isolate 23 assessed as fractional inhibitory concentration index in presence of meropenem by CLSI protocol based assay; in short: as §1
[19] = tested on: Citrobacter freundii; assay: Potentiation of meropenem-induced antibacterial activity against carbapenem-resistant Citrobacter freundii isolate 17 harboring SHV-12 assessed as meropenem MIC by CLSI protocol based assay (reference value: 64 ug/ml)
[20] = tested on: Enterobacter cloacae; assay: Synergistic antibacterial activity against carbapenem-resistant Enterobacter cloacae isolate 19 harboring CTX-M-14 and KPC-2 assessed as fractional inhibitory concentration index in presence of meropenem by CLSI protocol based assay
[21] = tested on: Klebsiella oxytoca; assay: Potentiation of meropenem-induced antibacterial activity against carbapenem-resistant Klebsiella oxytoca isolate 16 harboring SHV-12 assessed as meropenem MIC by CLSI protocol based assay (Rvb >= 128 ug/ml)
[22] = tested on: Escherichia coli; assay: Growth inhibition of carbapenem-resistant Escherichia coli isolate 45 by CLSI protocol based assay
[23] = tested on: Klebsiella pneumoniae; assay: Potentiation of meropenem-induced antibacterial activity against carbapenem-resistant Klebsiella pneumoniae isolate 14 harboring CTX-M-14, KPC-2 and SHV-12 assessed as meropenem MIC by CLSI protocol based assay (Rvb >= 128 ug/ml)
[24] = tested on: Klebsiella pneumoniae; assay: Potentiation of meropenem-induced antibacterial activity against carbapenem-resistant Klebsiella pneumoniae isolate 04 harboring CTX-M-14, VIM-1, TEM-1 and SHV-12 assessed as meropenem MIC by CLSI protocol based assay (Rvb >= 128 ug/ml)
[25] = tested on: Enterobacter cloacae; assay: Synergistic antibacterial activity against carbapenem-resistant Enterobacter cloacae isolate 08 harboring CTX-M-14, TEM-1 and SHV-12 assessed as fractional inhibitory concentration index in presence of meropenem by CLSI protocol based assay; in short: as §1
[26] = tested on: Klebsiella oxytoca; assay: Synergistic antibacterial activity against carbapenem-resistant Klebsiella oxytoca isolate 16 harboring SHV-12 assessed as fractional inhibitory concentration index in presence of meropenem by CLSI protocol based assay; in short: as §1
[27] = tested on: Klebsiella oxytoca; assay: Growth inhibition of carbapenem-resistant Klebsiella oxytoca isolate 03 harboring SHV-12 by CLSI protocol based assay
[28] = tested on: Escherichia coli; assay: Growth inhibition of carbapenem-resistant Escherichia coli isolate 34 harboring CTX-M-15, TEM-1 and SHV-12 by CLSI protocol based assay
[29] = tested on: Enterobacter cloacae; assay: Growth inhibition of carbapenem-resistant Enterobacter cloacae isolate 09 harboring CTX-M-3, CTX-M-14, TEM-1 and SHV-12 by CLSI protocol based assay
[30] = tested on: Enterobacter cloacae; assay: Growth inhibition of carbapenem-resistant Enterobacter cloacae isolate 22 harboring CTX-M-14, TEM-1 and SHV-12 by CLSI protocol based assay
[31] = tested on: Citrobacter freundii; assay: Synergistic antibacterial activity against carbapenem-resistant Citrobacter freundii isolate 43 assessed as fractional inhibitory concentration index in presence of meropenem by CLSI protocol based assay; in short: as §1

SMILES: CC(C)(C)OC(=O)NCCn1[se]c2ccccc2c1=O
- fractional inhibitory concentration index (FICI) [1]: 0.16
- MIC [2]: ≥ 128 µg/mL
- MIC [3]: ≥ 128 µg/mL
- fractional inhibitory concentration index (FICI) [4]: 0.13
- MIC [5]: 8 µg/mL
- fractional inhibitory concentration index (FICI) [6]: 0.13
- MIC [7]: ≥ 128 µg/mL
- MIC [8]: ≥ 128 µg/mL
- MIC [9]: 8 µg/mL
- fractional inhibitory concentration index (FICI) [10]: 0.19
- fractional inhibitory concentration index (FICI) [11]: 0.19
- MIC [12]: 8 µg/mL
- Ratio [13]: 0.153
- MIC [14]: 8 µg/mL
- MIC [15]: 8 µg/mL
- fractional inhibitory concentration index (FICI) [16]: 0.09
- MIC [17]: ≥ 128 µg/mL
- fractional inhibitory concentration index (FICI) [18]: 0.19
- MIC [19]: 4 µg/mL
- fractional inhibitory concentration index (FICI) [20]: 0.25
- MIC [21]: 8 µg/mL
- MIC [22]: ≥ 128 µg/mL
- MIC [23]: 8 µg/mL
- MIC [24]: 32 µg/mL
- fractional inhibitory concentration index (FICI) [25]: 0.16
- fractional inhibitory concentration index (FICI) [26]: 0.13
- MIC [27]: ≥ 128 µg/mL
- MIC [28]: ≥ 128 µg/mL
- MIC [29]: ≥ 128 µg/mL
- MIC [30]: ≥ 128 µg/mL
- fractional inhibitory concentration index (FICI) [31]: 0.25

SMILES: O=c1c2ccccc2[se]n1-c1ccccc1 [EBSELEN]
- fractional inhibitory concentration index (FICI) [1]: 2.5
- MIC [2]: ≥ 128 µg/mL
- MIC [3]: ≥ 128 µg/mL
- fractional inhibitory concentration index (FICI) [4]: 1
- MIC [5]: ≥ 128 µg/mL
- fractional inhibitory concentration index (FICI) [6]: 2
- MIC [7]: ≥ 128 µg/mL
- MIC [8]: ≥ 128 µg/mL
- MIC [9]: 64 µg/mL
- fractional inhibitory concentration index (FICI) [10]: 0.38
- fractional inhibitory concentration index (FICI) [11]: 1.5
- MIC [12]: 32 µg/mL
- Ratio [13]: 0.043
- MIC [14]: 16 µg/mL
- MIC [15]: 32 µg/mL
- fractional inhibitory concentration index (FICI) [16]: 0.38
- MIC [17]: ≥ 128 µg/mL
- fractional inhibitory concentration index (FICI) [18]: 1.5
- MIC [19]: 16 µg/mL
- fractional inhibitory concentration index (FICI) [20]: 2
- MIC [21]: 32 µg/mL
- MIC [22]: ≥ 128 µg/mL
- MIC [23]: ≥ 128 µg/mL
- MIC [24]: 64 µg/mL
- fractional inhibitory concentration index (FICI) [25]: 1.25
- fractional inhibitory concentration index (FICI) [26]: 0.5
- MIC [27]: ≥ 128 µg/mL
- MIC [28]: ≥ 128 µg/mL
- MIC [29]: ≥ 128 µg/mL
- MIC [30]: ≥ 128 µg/mL
- fractional inhibitory concentration index (FICI) [31]: 0.5
